Test results published in publication PMC3517043 (ChemMedChem, 2012).
In brackets after ≈: the same amount, converted by molar mass. Where two headings read alike, the source gives them in different places. Square brackets hold non-standard residues; d marks the D form. Ends that are not written are not given here. Peptide text beside a SMILES is read from it. NMeI = CC[C@H](C)[C@H](NC)C(=O)O; NMeV = CN[C@H](C(=O)O)C(C)C; NMeA = CN[C@@H](C)C(=O)O; Sar = CNCC(=O)O

Legend:
[1] = tested on: differentiated PC-12 cells; assay: Toxicity of peptides alone, MTT cell viability assay; format: cell-based, rat; conditions: peptide alone at 50 μM, 24 h
How it was run: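 PC-12 cells differentiated with nerve growth factor (50 ng/mL) for 48 h. Peptide dissolved in a small amount of 60 mM NaOH, diluted to 50 μM in culture medium, and incubated alone with cells for 24 h. Viability read by MTT kit. Controls were NaOH at matching concentration and medium alone. Percentage viability was scaled to 1 μM staurosporine, taken as 100% loss.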

[2] = Solubility by filtration assay; format: physicochemical; conditions: pH 7.4
[3] = tested on: Aβ42-induced toxicity in differentiated PC-12 cells; format: cell-based, rat; conditions: for IC50: 48 h; for Decrease in activity relative to the corresponding N-Me-A analogue (LDH): original side-chain restored versus N-Me-A at the same position
[4] = tested on: Aβ42-induced toxicity in differentiated PC-12 cells; format: cell-based, rat; conditions: for IC50: 24 h; for Decrease in activity relative to the corresponding N-Me-A analogue (MTT): original side-chain restored versus N-Me-A at the same position
[5] = tested on: mouse primary hippocampal neurons; conditions: cited from earlier work
Aβ42 = conditions: read-out: IC50, inhibition of Aβ42 hexamer formation; photo-induced cross-linking of unmodified proteins; cited from earlier work

Compound	solubility at 1 min ([2]; 10 mM sodium phosphate buffer)	IC50 [3]	IC50 [4]	also measured
CC[C@H](C)[C@H](NC(=O)[C@H](C)NC)C(=O)NCC(=O)N[C@@H](CC(C)C)C(=O)N[C@@H](CCSC)C(=O)N[C@H](C(=O)NCC(=O)NCC(=O)N[C@H](C(=O)N[C@H](C(=O)N[C@H](C(=O)N[C@@H](C)C(=O)O)[C@@H](C)CC)C(C)C)C(C)C)C(C)C [[N-Me-A1]Aβ(31–42), (N-Me)A-IGLMVGGWIA] (H-[NMeA]IGLMVGGVVIA-OH; N-terminus assumed)	8 ± 1 µM (≈ 8.91 µg/mL)	–	–	Toxicity of the peptide itself (cell viability, MTT) [1]: toxic
CC[C@H](C)[C@H](N)C(=O)N(C)[C@@H](C)C(=O)NCC(=O)N[C@@H](CC(C)C)C(=O)N[C@@H](CCSC)C(=O)N[C@H](C(=O)NCC(=O)NCC(=O)N[C@H](C(=O)N[C@H](C(=O)N[C@H](C(=O)N[C@@H](C)C(=O)O)[C@@H](C)CC)C(C)C)C(C)C)C(C)C [[N-Me-A2]Aβ(31–42), I-(N-Me)A-GLMVGGWIA] (H-I[NMeA]GLMVGGVVIA-OH; N-terminus assumed)	101 ± 18 µM (≈ 112 µg/mL)	–	–	–
CC[C@H](C)[C@H](N)C(=O)N[C@H](C(=O)N(C)[C@@H](C)C(=O)N[C@@H](CC(C)C)C(=O)N[C@@H](CCSC)C(=O)N[C@H](C(=O)NCC(=O)NCC(=O)N[C@H](C(=O)N[C@H](C(=O)N[C@H](C(=O)N[C@@H](C)C(=O)O)[C@@H](C)CC)C(C)C)C(C)C)C(C)C)[C@@H](C)CC [[N-Me-A3]Aβ(31–42), II-(N-Me)A-LMVGGWIA]	102 ± 16 µM (≈ 119 µg/mL)	34 ± 3 µM	18 ± 1 µM	–
CC[C@H](C)[C@H](N)C(=O)N[C@H](C(=O)NCC(=O)N(C)[C@@H](C)C(=O)N[C@@H](CCSC)C(=O)N[C@H](C(=O)NCC(=O)NCC(=O)N[C@H](C(=O)N[C@H](C(=O)N[C@H](C(=O)N[C@@H](C)C(=O)O)[C@@H](C)CC)C(C)C)C(C)C)C(C)C)[C@@H](C)CC [[N-Me-A4]Aβ(31–42), IIG-(N-Me)A-MVGGWIA] (H-IIG[NMeA]MVGGVVIA-OH; N-terminus assumed)	127 ± 37 µM (≈ 141 µg/mL)	–	–	–
CC[C@H](C)[C@H](N)C(=O)N[C@H](C(=O)NCC(=O)N[C@@H](CC(C)C)C(=O)N(C)[C@@H](C)C(=O)N[C@H](C(=O)NCC(=O)NCC(=O)N[C@H](C(=O)N[C@H](C(=O)N[C@H](C(=O)N[C@@H](C)C(=O)O)[C@@H](C)CC)C(C)C)C(C)C)C(C)C)[C@@H](C)CC [[N-Me-A5]Aβ(31–42), IIGL-(N-Me)A-VGGWIA] (H-IIGL[NMeA]VGGVVIA-OH; N-terminus assumed)	105 ± 20 µM (≈ 115 µg/mL)	–	–	–
CC[C@H](C)[C@H](N)C(=O)N[C@H](C(=O)NCC(=O)N[C@@H](CC(C)C)C(=O)N[C@@H](CCSC)C(=O)N(C)[C@@H](C)C(=O)NCC(=O)NCC(=O)N[C@H](C(=O)N[C@H](C(=O)N[C@H](C(=O)N[C@@H](C)C(=O)O)[C@@H](C)CC)C(C)C)C(C)C)[C@@H](C)CC [[N-Me-A6]Aβ(31–42), IIGLM-(N-Me)A-GGWIA] (H-IIGLM[NMeA]GGVVIA-OH; N-terminus assumed)	87 ± 18 µM (≈ 98.1 µg/mL)	–	–	–
CC[C@H](C)[C@H](N)C(=O)N[C@H](C(=O)NCC(=O)N[C@@H](CC(C)C)C(=O)N[C@@H](CCSC)C(=O)N[C@H](C(=O)N(C)[C@@H](C)C(=O)NCC(=O)N[C@H](C(=O)N[C@H](C(=O)N[C@H](C(=O)N[C@@H](C)C(=O)O)[C@@H](C)CC)C(C)C)C(C)C)C(C)C)[C@@H](C)CC [[N-Me-A7]Aβ(31–42), IIGLMV-(N-Me)A-GWIA] (H-IIGLMV[NMeA]GVVIA-OH; N-terminus assumed)	88 ± 14 µM (≈ 103 µg/mL)	–	–	–
CC[C@H](C)[C@H](N)C(=O)N[C@H](C(=O)NCC(=O)N[C@@H](CC(C)C)C(=O)N[C@@H](CCSC)C(=O)N[C@H](C(=O)NCC(=O)N(C)[C@@H](C)C(=O)N[C@H](C(=O)N[C@H](C(=O)N[C@H](C(=O)N[C@@H](C)C(=O)O)[C@@H](C)CC)C(C)C)C(C)C)C(C)C)[C@@H](C)CC [[N-Me-A8]Aβ(31–42), IIGLMVG-(N-Me)A-WIA] (H-IIGLMVG[NMeA]VVIA-OH; N-terminus assumed)	41 ± 12 µM (≈ 48 µg/mL)	14 ± 1 µM	12 ± 1 µM	–
CC[C@H](C)[C@H](N)C(=O)N[C@H](C(=O)NCC(=O)N[C@@H](CC(C)C)C(=O)N[C@@H](CCSC)C(=O)N[C@H](C(=O)NCC(=O)NCC(=O)N(C)[C@@H](C)C(=O)N[C@H](C(=O)N[C@H](C(=O)N[C@@H](C)C(=O)O)[C@@H](C)CC)C(C)C)C(C)C)[C@@H](C)CC [[N-Me-A9]Aβ(31–42), IIGLMVGG-(N-Me)A-VIA] (H-IIGLMVGG[NMeA]VIA-OH; N-terminus assumed)	115 ± 21 µM (≈ 130 µg/mL)	7 ± 1 µM	6 ± 1 µM	Improvement of IC50 relative to the parent peptide (LDH) ([3]; relative to Aβ(31–42)): 6 fold; Improvement of IC50 relative to the parent peptide (MTT) ([4]; relative to Aβ(31–42)): 3 fold
CC[C@H](C)[C@H](N)C(=O)N[C@H](C(=O)NCC(=O)N[C@@H](CC(C)C)C(=O)N[C@@H](CCSC)C(=O)N[C@H](C(=O)NCC(=O)NCC(=O)N[C@H](C(=O)N(C)[C@@H](C)C(=O)N[C@H](C(=O)N[C@@H](C)C(=O)O)[C@@H](C)CC)C(C)C)C(C)C)[C@@H](C)CC [[N-Me-A10]Aβ(31–42), IIGLMVGGV-(N-Me)A-IA]	–	–	–	solubility at 1 min [2]: 121 ± 28 µM (≈ 136 µg/mL)
CC[C@H](C)[C@H](N)C(=O)N[C@H](C(=O)NCC(=O)N[C@@H](CC(C)C)C(=O)N[C@@H](CCSC)C(=O)N[C@H](C(=O)NCC(=O)NCC(=O)N[C@H](C(=O)N[C@H](C(=O)N(C)[C@@H](C)C(=O)N[C@@H](C)C(=O)O)C(C)C)C(C)C)C(C)C)[C@@H](C)CC [[N-Me-A11]Aβ(31–42), IIGLMVGGW-(N-Me)A-A] (H-IIGLMVGGVV[NMeA]A-OH; N-terminus assumed)	86 ± 22 µM (≈ 95.8 µg/mL)	37 ± 3 µM	10 ± 1 µM	–
CC[C@H](C)[C@H](N)C(=O)N[C@H](C(=O)NCC(=O)N[C@@H](CC(C)C)C(=O)N[C@@H](CCSC)C(=O)N[C@H](C(=O)NCC(=O)NCC(=O)N[C@H](C(=O)N[C@H](C(=O)N[C@H](C(=O)N(C)[C@@H](C)C(=O)O)[C@@H](C)CC)C(C)C)C(C)C)C(C)C)[C@@H](C)CC [[N-Me-A12]Aβ(31–42)] (H-IIGLMVGGVVI[NMeA]-OH; N-terminus assumed)	28 ± 13 µM (≈ 32.4 µg/mL)	–	–	–
CC[C@H](C)[C@H](N)C(=O)N[C@H](C(=O)N(C)CC(=O)N[C@@H](CC(C)C)C(=O)N[C@@H](CCSC)C(=O)N[C@H](C(=O)NCC(=O)NCC(=O)N[C@H](C(=O)N[C@H](C(=O)N[C@H](C(=O)N[C@@H](C)C(=O)O)[C@@H](C)CC)C(C)C)C(C)C)C(C)C)[C@@H](C)CC [[N-Me-G3]Aβ(31–42), II-(N-Me)G-LMVGGWIA]	118 ± 11 µM (≈ 136 µg/mL)	–	26 ± 1 µM	Decrease in activity relative to the corresponding N-Me-A analogue (MTT) [4]: 1.4 fold
CC[C@H](C)[C@H](N)C(=O)N[C@H](C(=O)NCC(=O)N[C@@H](CC(C)C)C(=O)N[C@@H](CCSC)C(=O)N[C@H](C(=O)NCC(=O)N(C)CC(=O)N[C@H](C(=O)N[C@H](C(=O)N[C@H](C(=O)N[C@@H](C)C(=O)O)[C@@H](C)CC)C(C)C)C(C)C)C(C)C)[C@@H](C)CC [[N-Me-G8]Aβ(31–42), IIGLMVG-(N-Me)G-WIA] (H-IIGLMVG[Sar]VVIA-OH; N-terminus assumed)	18 ± 2 µM (≈ 20.8 µg/mL)	71 ± 20 µM	28 ± 1 µM	Decrease in activity relative to the corresponding N-Me-A analogue (LDH) [3]: 5.0 fold; Decrease in activity relative to the corresponding N-Me-A analogue (MTT) [4]: 2.3 fold
CC[C@H](C)[C@H](NC)C(=O)N[C@H](C(=O)NCC(=O)N[C@@H](CC(C)C)C(=O)N[C@@H](CCSC)C(=O)N[C@H](C(=O)NCC(=O)NCC(=O)N[C@H](C(=O)N[C@H](C(=O)N[C@H](C(=O)N[C@@H](C)C(=O)O)[C@@H](C)CC)C(C)C)C(C)C)C(C)C)[C@@H](C)CC [[N-Me-I1]Aβ3(31–42), (N-Me)I-IGLMVGGWIA] (H-[NMeI]IGLMVGGVVIA-OH; N-terminus assumed)	7 ± 1 µM (≈ 8.09 µg/mL)	–	–	Toxicity of the peptide itself (cell viability, MTT) ([1]; listed as [N-Me-I1]Aβ(31–42)): as toxic as [N-Me-A1]Aβ(31–42)
CC[C@H](C)[C@H](N)C(=O)N[C@H](C(=O)NCC(=O)N[C@@H](CC(C)C)C(=O)N[C@@H](CCSC)C(=O)N[C@H](C(=O)NCC(=O)NCC(=O)N[C@H](C(=O)N[C@H](C(=O)N(C)[C@H](C(=O)N[C@@H](C)C(=O)O)[C@@H](C)CC)C(C)C)C(C)C)C(C)C)[C@@H](C)CC [[N-Me-I11]Aβ3(31–42), IIGLMVGGW-(N-Me)I-A] (H-IIGLMVGGVV[NMeI]A-OH; N-terminus assumed)	132 ± 34 µM (≈ 153 µg/mL)	49 ± 3 µM	13 ± 1 µM	–
CC[C@H](C)[C@H](N)C(=O)N[C@H](C(=O)NCC(=O)N[C@@H](CC(C)C)C(=O)N[C@@H](CCSC)C(=O)N[C@H](C(=O)NCC(=O)NCC(=O)N(C)[C@H](C(=O)N[C@H](C(=O)N[C@H](C(=O)N[C@@H](C)C(=O)O)[C@@H](C)CC)C(C)C)C(C)C)C(C)C)[C@@H](C)CC [[N-Me-V9]Aβ(31–42), IIGLMVGG-(N-Me)V-VIA] (H-IIGLMVGG[NMeV]VIA-OH; N-terminus assumed)	136 ± 18 µM (≈ 157 µg/mL)	67 ± 8 µM	6 ± 1 µM	Decrease in activity relative to the corresponding N-Me-A analogue (LDH) [3]: 9.6 fold
IIGLMVGGVVIA-OH [Aβ(31–42), IIGLMVGGVVIA]	–	43 ± 2 µM	18 ± 1 µM	Rescue from Aβ42-induced inhibition of miniature excitatory postsynaptic current frequency [5]: rescued; IC50 (Aβ42): 23 ± 4 µM; solubility at 1 min [2]: 25 ± 4 µM
